Results reported in ChEMBL document CHEMBL1130122, “Synthesis, biological evaluation, and structure-activity relationships of 3-acylindole-2-carboxylic acids as inhibitors of the cytosolic phospholipase A2” (J Med Chem, 1997).

Legend:
Bos taurus = species on record: Bos taurus; test: The cell lytic potency at a compound concentration of 33 uM in bovine platelets was determined; type: functional
How it was run: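 Turbidimetric lysis assay in bovine platelets. ETYA, then compound or DMSO solvent, then platelet suspension and CaCl2 at 37 °C. The suspension was diluted with PBS and absorbance read at 800 nm; lysis lowers absorbance. Platelets were stored at +4 °C and used within 36 h of isolation.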

[1] = molecular target: T1, Cytosolic phospholipase A2 (Bos taurus, UniProt A4IFJ5); test: Inhibitory activity against cPLA2 (cytosolic Phospholipase A2) by measuring the calcium ionophore A-23,187-induced arachidonic acid release from bovine platelets; type: functional
T1 sequence (A4IFJ5 whole entry): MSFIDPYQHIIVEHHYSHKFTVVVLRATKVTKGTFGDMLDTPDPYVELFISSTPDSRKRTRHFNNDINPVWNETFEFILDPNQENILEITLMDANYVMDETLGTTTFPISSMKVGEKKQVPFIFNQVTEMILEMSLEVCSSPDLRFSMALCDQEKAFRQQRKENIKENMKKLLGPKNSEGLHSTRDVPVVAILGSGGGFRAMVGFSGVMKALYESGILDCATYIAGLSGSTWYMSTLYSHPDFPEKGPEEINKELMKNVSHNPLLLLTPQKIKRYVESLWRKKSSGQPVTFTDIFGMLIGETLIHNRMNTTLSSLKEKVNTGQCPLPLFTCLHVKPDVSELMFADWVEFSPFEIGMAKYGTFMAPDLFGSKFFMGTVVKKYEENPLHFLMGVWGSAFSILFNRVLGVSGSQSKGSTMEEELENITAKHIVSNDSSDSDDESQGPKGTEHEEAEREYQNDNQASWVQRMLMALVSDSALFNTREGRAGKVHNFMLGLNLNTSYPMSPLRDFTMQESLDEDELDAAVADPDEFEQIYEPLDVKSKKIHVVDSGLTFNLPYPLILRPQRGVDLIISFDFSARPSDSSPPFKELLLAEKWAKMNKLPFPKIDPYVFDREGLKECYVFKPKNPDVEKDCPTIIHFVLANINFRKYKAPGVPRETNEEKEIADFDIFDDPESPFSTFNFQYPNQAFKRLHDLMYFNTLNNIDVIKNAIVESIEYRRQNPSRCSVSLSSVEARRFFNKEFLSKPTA
How it was run: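 Intact bovine platelets stimulated with calcium ionophore A23187 in the presence of ETYA, which blocks arachidonic acid metabolism. Compound or solvent control was added to ETYA, then platelet suspension and CaCl2 at 37 °C. Released arachidonic acid was measured by HPLC/UV. IC50 was read graphically as the mean of at least two independent experiments. Platelets were stored at +4 °C and used within 36 h of isolation.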

[2] = tested on: Cytosolic phospholipase A2 (Bos taurus); test: Inhibitory activity against cPLA2 (cytosolic Phospholipase A2) by measuring the calcium ionophore A-23,187-induced arachidonic acid release from bovine platelets at a compound conc of 33 uM
[3] = tested on: Cytosolic phospholipase A2 (Bos taurus); test: Inhibitory activity against cPLA2 (cytosolic Phospholipase A2) by measuring the calcium ionophore A-23,187-induced arachidonic acid release from bovine platelets; Not active at highest conc tested 33 uM

Compound: CCCCCCCCCCOc1cccc(CC(=O)c2c(C(=O)O)n(C)c3ccccc23)c1
- Lysis (Bos taurus): 21%
- IC50 [1]: 10 µM

Compound: CCCCCCCCCCCCCCCCCC(=O)c1c(C(=O)O)n(CCCCCC)c2ccccc12
- Lysis (Bos taurus): 27%
- IC50 [1]: 9 µM

Compound: CCCCCCCCCCCC(=O)c1c(C(=O)O)n(CCOc2cccc(CC(=O)O)c2)c2ccccc12
- Lysis (Bos taurus): 0%

Compound: CCCCCCCC(=O)c1c(C(=O)O)n(C)c2ccccc12
- inhibition [2]: 30%
- Lysis (Bos taurus): 0%
- IC50 [1]: > 33 µM

Compound: CCCCCCCCCC(=O)c1c(C(=O)O)n(C)c2ccccc12
- Lysis (Bos taurus): 0%
- IC50 [1]: 18 µM

Compound: CCCCCCCCCCCC(=O)c1c(C(=O)O)n(Cc2cccc(CCC(=O)O)c2)c2ccccc12
- Lysis (Bos taurus): 0%
- IC50 [1]: 4.3 µM

Compound: CCCCCCCCCCOc1ccc(CCC(=O)c2c(C(=O)O)n(C)c3ccccc23)cc1
- Lysis (Bos taurus): 0%
- IC50 [1]: 10 µM

Compound: CCCCCCCCCCCCCCCCCCc1c(C(=O)O)n(C)c2ccccc12
- IC50 [3]: Not Active
- Lysis (Bos taurus): 0%

Compound: CCCCCCCCCCCCCCCCCC(=O)c1c(CC(=O)O)[nH]c2ccccc12
- IC50 [3]: Not Active
- Lysis (Bos taurus): 0%

Compound: CCCCCCCCCCCCCCCCCC(=O)c1c(C(=O)O)n(CCCCCCCC(=O)O)c2ccccc12
- Lysis (Bos taurus): 69%
- IC50 [1]: 1.4 µM

Compound: CCCCCCCCCCCCCCCCCC(=O)c1c(C(=O)O)[nH]c2ccccc12
- IC50 [3]: Not Active
- Lysis (Bos taurus): 0%

Compound: CCCCCCCCCCCC(=O)c1c(C(=O)O)n(C)c2ccc(OC)cc12
- Lysis (Bos taurus): 0%
- IC50 [1]: 8 µM

Compound: CCCCCCCCCCCC(=O)c1c(C(=O)O)n(C)c2cccc(Cl)c12
- Lysis (Bos taurus): 50%
- IC50 [1]: 9 µM

Compound: CCCCCCCCCCCC(=O)c1c(C(=O)O)n(CCCCCC(=O)O)c2ccccc12
- Lysis (Bos taurus): 0%
- IC50 [1]: 8 µM

Compound: CCCCCCCCCCCC(=O)c1c(C(=O)O)n(CCCCCCC(=O)O)c2ccccc12
- Lysis (Bos taurus): 0%
- IC50 [1]: 3 µM

Compound: CCCCCCCCCCCC(=O)c1c(C(=O)O)n(C)c2ccc(O)cc12
- Lysis (Bos taurus): 0%
- IC50 [1]: 10 µM

Compound: CCCCCCCCCCOc1ccccc1CCC(=O)c1c(C(=O)O)n(C)c2ccccc12
- Lysis (Bos taurus): 34%
- IC50 [1]: 34 µM

Compound: CCCCCCCCCCCCCC(=O)c1c(C(=O)O)n(C)c2ccccc12
- Lysis (Bos taurus): 0%
- IC50 [1]: 8 µM

Compound: CCCCCCCCCCCC(=O)c1c(C(=O)O)n(CCCCCCCCCCC(=O)O)c2ccccc12
- Lysis (Bos taurus): 0%
- IC50 [1]: 1.4 µM

Compound: CCCCCCCCCCCC(=O)c1c(C(=O)O)n(Cc2cccc(/C=C/C(=O)O)c2)c2ccccc12
- Lysis (Bos taurus): 0%
- IC50 [1]: 5.3 µM

Compound: CCCCC/C=C\C/C=C\C/C=C\C/C=C\CCCC(=O)C(F)(F)F [ARACHIDONYL TRIFLUOROMETHYLKETONE]
- Lysis (Bos taurus): 31%
- IC50 [1]: 11 µM

Compound: CCCCCCCCCCCC(=O)c1c(C(=O)O)n(C)c2ccc(F)cc12
- Lysis (Bos taurus): 0%
- IC50 [1]: 11 µM

Compound: CCCCCCCCCCCCOc1cccc(C(=O)c2c(C(=O)O)n(C)c3ccccc23)c1
- Lysis (Bos taurus): 26%
- IC50 [1]: 7 µM

Compound: CCCCCCCCCCCC(=O)c1c(C(=O)O)n(CC(=O)O)c2ccccc12
- inhibition [2]: 39%
- Lysis (Bos taurus): 0%
- IC50 [1]: > 33 µM

Compound: CCCCCCCCCCCCCCCCCC(=O)c1c(C(=O)OCC)n(C)c2ccccc12
- IC50 [3]: Not Active
- Lysis (Bos taurus): 0%

Compound: CCCCCCCCCCCC(=O)c1c(C(=O)O)n(C)c2ccc(Cl)cc12
- Lysis (Bos taurus): 14%
- IC50 [1]: 8 µM

Compound: CCCCCCCCCCCCCCCCCC(=O)c1c(C(=O)O)n(CCCCCCCCCCCC)c2ccccc12
- Lysis (Bos taurus): 0%

Compound: CCCCCCCCCCCC(=O)c1c(C(=O)O)n(C)c2ccc([N+](=O)[O-])cc12
- Lysis (Bos taurus): 10%
- IC50 [1]: 10 µM

Compound: CCCCCCCCCCCCCCCCCC(=O)c1c(CCC(=O)O)n(C)c2ccccc12
- IC50 [3]: Not Active
- Lysis (Bos taurus): 0%

Compound: CCCCCCCCCCOc1ccccc1CC(=O)c1c(C(=O)O)n(C)c2ccccc12
- Lysis (Bos taurus): 37%
- IC50 [1]: 7 µM

Compound: CCCCCCCCCCCC(=O)c1c(C(=O)O)n(CCOc2ccc(C(=O)O)cc2)c2ccccc12
- Lysis (Bos taurus): 0%
- IC50 [1]: 0.5 µM

Compound: CCCCCCCCCCCCOc1ccc(C(=O)c2c(C(=O)O)n(C)c3ccccc23)cc1
- Lysis (Bos taurus): 19%
- IC50 [1]: 7 µM

Compound: CCCCCCCCCCCC(=O)c1c(C(=O)O)n(Cc2ccc(/C=C/C(=O)O)cc2)c2ccccc12
- Lysis (Bos taurus): 0%
- IC50 [1]: 4.1 µM

Compound: CCCCCCCCCCCC(=O)c1c(C)c(C)n(C)c1C(=O)O
- Lysis (Bos taurus): 0%
- IC50 [1]: 11 µM

Compound: CCCCCCCCCCCC(=O)c1c(C(=O)O)n(CCCCCCCC(=O)O)c2ccccc12
- Lysis (Bos taurus): 0%
- IC50 [1]: 1.6 µM

Compound: CCCCCCCCCCCCCCCCCC(=O)c1c(C(=O)O)n(CCCCCCC)c2ccccc12
- Lysis (Bos taurus): 16%
- IC50 [1]: > 10 µM

Compound: CCCCCCCCCCCC(=O)c1c(C(=O)O)n(Cc2ccc(CCC(=O)O)cc2)c2ccccc12
- Lysis (Bos taurus): 0%
- IC50 [1]: 4 µM

Compound: CCCCCCCCCCCCCCCCCC(=O)c1c(CCC(=O)O)[nH]c2ccccc12
- IC50 [3]: Not Active
- Lysis (Bos taurus): 0%

Compound: CCCCCCCCCCCCCCCCCC(=O)c1c(C(=O)O)n(CCCCCCCC)c2ccccc12
- Lysis (Bos taurus): 0%

Compound: CCCCCCCCCCCCCCCCCC(=O)c1c(C(=O)O)n(C)c2ccccc12
- Lysis (Bos taurus): 0%
- IC50 [1]: 8 µM

Compound: CCCCCCCCCCCC(=O)c1c(C(=O)O)n(C)c2cc(Cl)ccc12
- Lysis (Bos taurus): 26%
- IC50 [1]: 9 µM

Compound: CCCCCCCCCCOc1cccc(CCC(=O)c2c(C(=O)O)n(C)c3ccccc23)c1
- Lysis (Bos taurus): 14%
- IC50 [1]: 11 µM

Compound: CCCCCCCCCCCCCCCCNC(=O)C1CCCN1 (configuration not stated)
- Lysis (Bos taurus): 0%
- IC50 [1]: 13 µM

Compound: CCCCCCCCCCCC(=O)c1c(C(=O)O)n(CCCCCCCCC(=O)O)c2ccccc12
- Lysis (Bos taurus): 0%
- IC50 [1]: 1.6 µM

Compound: CCCCCCCCCCCCCCCCCC(=O)c1c(CC(=O)O)n(C)c2ccccc12
- Lysis (Bos taurus): 0%
- IC50 [1]: > 33 µM

Compound: CCCCCCCCCCCC(=O)c1c(C(=O)O)n(CCOc2ccc(CC(=O)O)cc2)c2ccccc12
- Lysis (Bos taurus): 0%

Compound: CCCCCCCCCCOc1ccc(CC(=O)c2c(C(=O)O)n(C)c3ccccc23)cc1
- Lysis (Bos taurus): 38%
- IC50 [1]: 7 µM

Compound: CCCCCCCCCCCCOc1ccccc1C(=O)c1c(C(=O)O)n(C)c2ccccc12
- Lysis (Bos taurus): 60%

Compound: CCCCCCCCCCCC(=O)c1c(C(=O)O)n(CCOc2cccc(C(=O)O)c2)c2ccccc12
- Lysis (Bos taurus): 0%
- IC50 [1]: 1.9 µM

Compound: CCCCCCCCCCCC(=O)c1c(C(=O)O)n(C)c2ccccc12
- Lysis (Bos taurus): 0%
- IC50 [1]: 8 µM
